Fewer inactive variants are shown than the library holds.
B1: tRNA (parent)
chain: GUUCCGUUGGCGUAAUGGUAACGCGUCUCCCUCCUAAGGAGAAGACUGCGGGUUCGAGUCCCGUACGGAACG

Variants of: B1
Assay: yeast fitness relative to wild type (ratio to wild type); higher = fitter; tRNA-Arg(CCU), competitive growth, 37 C, YPD
Outline: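 Variants of the tRNA-Arg(CCU) gene, chemically synthesised with a 3% per-site mutation rate at 69 sites, were placed at the native genomic locus in Saccharomyces cerevisiae. The pooled strains were competed in YPD at 37°C for 24 hours in six parallel replicates. Gene amplicons from the start population and from each end population were read by 100-nucleotide paired-end sequencing. Darwinian fitness relative to wild type came from changes in genotype frequencies; genotypes needed ≥ 100 starting reads, and estimates < 0.5 were set to 0.5.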
Work on U19A G67U yielded a yeast fitness of 0.974.
U19C C24U A70C gave a yeast fitness of 0.755.
Variant U19C C24U A70U has a yeast fitness of 0.849.
U19G A70C showed a yeast fitness of 0.999.
With U19G A70U the yeast fitness was 1.02.
For U19C G58A, the yeast fitness was 0.961.
In the case of U19C A20U C61G C66U A69U, the yeast fitness is reported as ≤ 0.5.
U19C C30U G51C gave a yeast fitness of 0.693.
In the case of U19C A20C G50C U64C, the yeast fitness is reported as ≤ 0.5.
For U19G A40G C55G A65C, the yeast fitness was ≤ 0.5.
For U19C G44C A69U, the yeast fitness was 0.762.
U19C C31G A65U gave a yeast fitness of 0.596.
Work on U19A U59G yielded a yeast fitness of 0.793.
Work on U19A U59A yielded a yeast fitness of 0.845.
With U19C A21G C22U the yeast fitness was 0.552.
In the case of U19C C27A U54G, the yeast fitness is reported as ≤ 0.5.
For U19C U26C G41C A43U A57G, the yeast fitness was ≤ 0.5.
U19C C61U gave a yeast fitness of 0.925.
For A20C C27U C34G A43C C61U C62G, the yeast fitness was ≤ 0.5.
With U19G C34U the yeast fitness was 0.687.
With A20C A65C the yeast fitness was 0.957.
For U19C C46U A69U, the yeast fitness was 0.804.
With U19C C27A C30U G56C the yeast fitness was ≤ 0.5.
U19G C49U C62A showed a yeast fitness of 0.598.
With U19C G50A C55A A65U the yeast fitness was ≤ 0.5.
Variant A20C A43C has a yeast fitness of 0.816.
With A20C A36G the yeast fitness was 0.908.
In the case of U19C U32A A37C C55G, the yeast fitness is reported as ≤ 0.5.
A20C C24G C27A G51C C61U showed a yeast fitness of 0.586.
In the case of U19C A21U A69U, the yeast fitness is reported as 0.691.
For U19C A20C C33U U35A G58A, the yeast fitness was ≤ 0.5.
With A20C A21U A42U the yeast fitness was ≤ 0.5.
In the case of U19C A20G G67A A69U, the yeast fitness is reported as ≤ 0.5.
In the case of U19C U26A U32A, the yeast fitness is reported as 0.541.
For U19G C22U C49U C62A, the yeast fitness was ≤ 0.5.
Work on U19G C24A C34G yielded a yeast fitness of 0.75.
Variant U19A G44A A69C has a yeast fitness of 0.685.
With U19C C49A A57C the yeast fitness was 0.599.
With U19C C22A C55G C62U the yeast fitness was ≤ 0.5.
In the case of U19A G48A A69U, the yeast fitness is reported as 0.966.
A20C A43U A69C gave a yeast fitness of 0.605.
Variant U19C A37C A45C C46A has a yeast fitness of 0.897.
For U19C C27G U47A, the yeast fitness was ≤ 0.5.
With A20C C22G C33U A45U the yeast fitness was ≤ 0.5.
In the case of U19C A45U, the yeast fitness is reported as 0.923.
For A20C C22A C27G G51C, the yeast fitness was ≤ 0.5.
For A20C C27U A37C A42G C66U, the yeast fitness was ≤ 0.5.
With U19G A43C U53C C55G G67C A69C the yeast fitness was ≤ 0.5.
For U19C C30G U59C A69U, the yeast fitness was ≤ 0.5.
With U19C C24G A37U U47A C66A the yeast fitness was ≤ 0.5.
For U19C C30U C55G G58C, the yeast fitness was 0.533.
With U19C C22U U32G C34U A40G A57U A70U the yeast fitness was ≤ 0.5.
For U19C C49A G68C, the yeast fitness was ≤ 0.5.
With U19C C27A A43G the yeast fitness was 0.606.
In the case of U19G C29U A70C, the yeast fitness is reported as ≤ 0.5.
U19G A37G gave a yeast fitness of 0.76.
For U19G C29A A69U, the yeast fitness was ≤ 0.5.
Variant A20C C27U G67U has a yeast fitness of 0.674.
In the case of U19G A57G, the yeast fitness is reported as 0.611.
For U19G C22G C34U C61G, the yeast fitness was ≤ 0.5.
For A20C C29G C62A, the yeast fitness was ≤ 0.5.
Variant U19G G48C has a yeast fitness of 0.948.
In the case of U19G A20U C30U G48A A70U, the yeast fitness is reported as ≤ 0.5.
With U19G C46G A57C the yeast fitness was ≤ 0.5.
A20C A45C C46U gave a yeast fitness of 0.587.
In the case of U19C A20U C27G G52C, the yeast fitness is reported as ≤ 0.5.
With U19G A20C U26C G41A G63A C66U the yeast fitness was ≤ 0.5.
In the case of U19C A20C C24A, the yeast fitness is reported as ≤ 0.5.
In the case of A20C C29A, the yeast fitness is reported as 0.635.
U19G C62U showed a yeast fitness of 0.857.
Work on U19C U26C G44A yielded a yeast fitness of 0.521.
In the case of U19A U28A C60G, the yeast fitness is reported as ≤ 0.5.
For U19A U26C C30A A43C, the yeast fitness was ≤ 0.5.
For U19C C62A, the yeast fitness was 0.713.
Variant U19C C62G has a yeast fitness of 0.832.
In the case of A20C A37C A43G C62U, the yeast fitness is reported as ≤ 0.5.
With U19C A65U the yeast fitness was 1.07.
For U19C C29U A43G, the yeast fitness was 0.677.
Work on U19G U47A yielded a yeast fitness of 0.771.
In the case of U19C A20G A37G, the yeast fitness is reported as ≤ 0.5.
U19G C22U C31U A40U G67A showed a yeast fitness of 0.637.
With A20C A21G G67C the yeast fitness was 0.712.
With U19G G56A C60U the yeast fitness was 0.69.
For A20C A21U C27G A42U A69C, the yeast fitness was ≤ 0.5.

Source: the RNAGym collection of RNA variant scans (doi:10.1126/science.aae0568)
